These results are taken from ChEMBL document CHEMBL3272286, “Inhibitors of Bacillus subtilis DNA polymerase III. Structure-activity relationships of 6-(phenylhydrazino)uracils” (J Med Chem, 1977).

Assay [1] deals with Bacillus subtilis. The experiment in a line: Inhibition of wild type Bacillus subtilis DNA polymerase-3 using DNAase 1-treated DNA as template assessed as inhibition of dGTP truncated DNA synthesis by measuring incorporation of [3H]-TMP at 1 mM in presence of dithiothreitol relative to control. The gist of the method: (§1)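 dGTP-omitted pol III reaction, 30 °C, 5 min, in 0.05 mL: 20% glycerol, 50 mM Tris HCl pH 7.6, 10 mM MgCl2, 30 mM NaCl, 1.2 mM DNAase I-activated calf thymus DNA, 5 mM DTT, 0.1 mg/mL BSA, 10 μM each dATP, dCTP and [3H]-TTP, 0.005-0.1 unit enzyme. Read-out is acid-insoluble radioactivity. Ki is the inhibitor concentration giving 50% inhibition.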

Assay [2] is described as follows: Inhibition of wild type Bacillus subtilis DNA polymerase-3 using DNAase 1-treated DNA as template assessed as inhibition of dGTP truncated DNA synthesis by measuring incorporation of [3H]-TMP in presence of dithiothreitol. In a few lines:
as §1

Assay [3] in a line: Inhibition of HPUra/HPiCyt-resistant Bacillus subtilis DNA polymerase-3/azp-12 mutant using DNAase 1-treated DNA as template assessed as inhibition of dGTP truncated DNA synthesis by measuring incorporation of [3H]-TMP in presence of dithiothreitol. In a few lines: as §1
Assay [4] has as its system Bacillus subtilis. The experiment in a line: Inhibition of wild type Bacillus subtilis DNA polymerase-3 using DNAase 1-treated DNA as template assessed as inhibition of dGTP truncated DNA synthesis by measuring incorporation of [3H]-TMP at 20 uM in presence of dithiothreitol relative to control. The gist of the method:
as §1

Assay [5] concerns Bacillus subtilis. The experiment in a line: Inhibition of HPUra/HPiCyt-resistant Bacillus subtilis DNA polymerase-3/azp-12 mutant using DNAase 1-treated DNA as template assessed as inhibition of dGTP truncated DNA synthesis by measuring incorporation of [3H]-TMP at 20 uM relative to control in presence of dithiothreitol. In a few lines: as §1
The test system of assay [6] is Bacillus subtilis. The experiment in a line: Resistance ratio of Ki for HPUra/HPiCyt-resistant Bacillus subtilis DNA polymerase-3/azp-12 mutant to Ki for wild type Bacillus subtilis DNA polymerase-3.

With `Cn1c(NNc2ccccc2)cc(=O)[nH]c1=O`, the inhibition in the assay on Bacillus subtilis [1] is less than 10%.

Regarding `O=c1cc(NNc2cccc(Br)c2)[nH]c(=O)[nH]1`, the Ki in assay [2] came to 1.4 µM.

Take `O=c1cc(NNc2ccc(Cl)c(Cl)c2)[nH]c(=O)[nH]1`: in assay [2], the inhibition constant Ki stood at 0.6 µM.

With `O=c1cc(NNc2ccc(O)c(Cl)c2)[nH]c(=O)[nH]1`, the Ki in assay [2] worked out at 8.8 µM.

For the molecule `Cc1ccc(NNc2cc(=O)[nH]c(=O)[nH]2)cc1`, the inhibitory constant (Ki) worked out at 0.5 µM in assay [2] and 0.4 µM in assay [3].

`Cc1cc(NNc2cc(=O)[nH]c(=O)[nH]2)cc(C)c1O`: the Ki in assay [2] worked out at 124 µM.

For `CC(=O)Nc1ccc(NNc2cc(=O)[nH]c(=O)[nH]2)cc1`, the inhibition constant Ki in assay [2] amounted to 560 µM.

`O=c1cc(NNc2cccc(Cl)c2)[nH]c(=O)[nH]1`: the Ki in assay [2] was 1.1 µM.

For `Cc1cccc(NNc2cc(=O)[nH]c(=O)[nH]2)c1`, the inhibition constant Ki in assay [2] was 2.5 µM. For the same molecule, the values for the inhibition in the assay on Bacillus subtilis [4] and in the assay on Bacillus subtilis [5] were 80% and 85%, respectively.

Turning to `O=c1cc(NNc2ccc(Br)cc2)[nH]c(=O)[nH]1`, the Ki in assay [2] was 0.7 µM. Also, the inhibition stood at 82% in the assay with Bacillus subtilis [4] and 95% in the assay with Bacillus subtilis [5].

For `CS(=O)(=O)c1ccc(NNc2cc(=O)[nH]c(=O)[nH]2)cc1`, in assay [2], the Ki stood at 209 µM.

`Cc1ccc(NNc2cc(=O)[nH]c(=O)[nH]2)cc1Cl`: the Ki in assay [2] is 0.8 µM.

Turning to `Nc1cc(O)nc(O)n1`, the inhibition in the assay with Bacillus subtilis [1] was less than 10%.

In the case of `O=c1cc(NNc2ccc(F)cc2)[nH]c(=O)[nH]1`, the Ki in assay [2] worked out at 3 µM. Moreover, the inhibition came out at 82% in the assay on Bacillus subtilis [4] and 93% in the assay with Bacillus subtilis [5].

With `Cn1c(=O)cc(NNc2ccc(O)cc2)[nH]c1=O`, in assay [2], the Ki came to 0.5 µM.

`Cc1ccc(NNc2cc(=O)[nH]c(=O)[nH]2)cc1C`: the Ki in assay [2] came to 1.4 µM.

As for `Cn1c(=O)cc(NNc2ccccc2)[nH]c1=O`, the Ki in assay [2] amounted to 1.6 µM.

For the molecule `NNc1cc(=O)[nH]c(=O)[nH]1`, the inhibition with Bacillus subtilis [1] was less than 10%.

Consider `CCCCc1ccc(NNc2cc(=O)[nH]c(=O)[nH]2)cc1`, for which the inhibition constant Ki in assay [2] was 2300 µM.

For `CCc1ccccc1NNc1cc(=O)[nH]c(=O)[nH]1`, in assay [2], the inhibition constant (Ki) worked out at 562 µM.

Consider `Cc1ccccc1NNc1cc(=O)[nH]c(=O)[nH]1`, for which the Ki in assay [2] was 234 µM.

With `CN(Nc1cc(=O)[nH]c(=O)[nH]1)c1ccccc1`, in assay [2], the inhibition constant (Ki) stood at 480 µM.

Turning to `CCc1ccc(NNc2cc(=O)[nH]c(=O)[nH]2)cc1`, in assay [2], the Ki is 1.6 µM.

As to `O=C(O)c1ccc(NNc2cc(=O)[nH]c(=O)[nH]2)cc1`, in assay [2], the Ki was determined as 98 µM.

With `Nc1nc(NNc2ccc(O)cc2)cc(=O)[nH]1`, in the assay on Bacillus subtilis [6], the Ratio Ki came to 30.

For `O=c1cc(NNc2ccccc2)[nH]c(=O)[nH]1`, the Ki in assay [2] stood at 1.4 µM; in assay [3] it was 2.1 µM.

As to `Cc1cc(NNc2cc(=O)[nH]c(=O)[nH]2)ccc1O`, the Ki in assay [2] worked out at 51.2 µM.

As for `O=c1cc(NNc2cccc(F)c2)[nH]c(=O)[nH]1`, in assay [2], the Ki was 0.7 µM.

Take `O=c1cc(NNc2ccc([N+](=O)[O-])cc2)[nH]c(=O)[nH]1`: the Ki in assay [2] turned out to be 26.3 µM.

In the case of `O=c1cc(NNc2ccc(O)cc2)[nH]c(=O)[nH]1`, the inhibition constant (Ki) in assay [2] came to 0.4 µM; in assay [3], 20 µM. In addition, the Ratio Ki in the assay with Bacillus subtilis [6] was determined as 50.

With `O=c1cc(NNc2ccccc2F)[nH]c(=O)[nH]1`, the Ki in assay [2] came out at 7.2 µM.

Regarding `Nc1ccc(NNc2cc(=O)[nH]c(=O)[nH]2)cc1`, the values for the inhibitory constant (Ki) in assay [2] and in assay [3] were 7.1 µM and 76.4 µM, respectively.

As to `O=c1cc(NNc2ccc(Cl)cc2)[nH]c(=O)[nH]1`, in assay [2], the Ki came out at 0.9 µM. For the same molecule, the values for the inhibition in the assay with Bacillus subtilis [4] and with Bacillus subtilis [5] were 91% and 95%, respectively.
